From ChEMBL document CHEMBL4184083, “Design, synthesis and biological evaluation of glutamic acid derivatives as anti-oxidant and anti-inflammatory agents” (Bioorg Med Chem Lett, 2018) come the findings set out here.

A short description of data set [1]: Chemical stability of the compound assessed as parent compound remaining at 1 mg/ml measured after 1 day at 45 degC by HPLC method (reference value: 100%). The class given is physicochemical. Conditions: read-out: Stability. The procedure, abridged: (§1)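 Sample dissolved at 1 mg in 1 mL distilled water, stored at 45 °C and analysed by HPLC at intervals up to 28 days; remaining amount expressed relative to day-0 HPLC peak area set as 100%.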

Data set [2] can be described thus: Chemical stability of the compound assessed as parent compound remaining at 1 mg/ml measured after 7 days at 45 degC by HPLC method (reference value: 100%). It is filed as physicochemical. As to conditions: read-out: Stability. The procedure, abridged: as §1
Data set [3] is described as follows: Antioxidant activity assessed as DPPH radical scavenging activity incubated under dark condition for 30 mins by spectrophotometric analysis. It is filed as functional. A digest of the protocol:
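DPPH radical reduction (violet to colorless in ethanol) monitored spectrophotometrically; ascorbic acid run as reference; IC50 reported in µg/ml.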
For orientation: Loss of DPPH colour is used to gauge radical scavenging.

The species entered for data set [4] is Danio rerio. In words: Effect on neutrophil recruitment to wounded tail fin in Tg(mpx:GFP) zebrafish larvae at 10 to 50 ug/ml measured after 6 hrs. The class given is ADME, organism-based.
For data set [5], the system named is RAW264.7. Kind of data set: Antiinflammatory activity in mouse RAW264.7 cells assessed as inhibition of LPS-induced nitric oxide production after 24 hrs by Griess reagent based assay. It is filed as functional, cell-based. The procedure, abridged:
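RAW264.7 mouse macrophages co-treated with LPS (0.3 μg/mL) plus the test agent at a range of concentrations; NO output quantified as nitrite accumulated in culture medium after 24 h incubation.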

Data set [6] concerns Danio rerio. Kind of data set: Antiinflammatory activity in Tg(mpx:GFP) zebrafish larvae assessed as decrease in neutrophil recruitment to wounded tail fin at 10 to 50 ug/ml dosed 4 hrs post amputation measured after 6 hrs. It is filed as functional, organism-based.
Data set [7] in a line: Chemical stability of the compound assessed as parent compound remaining at 1 mg/ml measured after 21 days at 45 degC by HPLC method (reference value: 100%). It is filed as physicochemical. Conditions: read-out: Stability. A digest of the protocol:
as §1

The nature of data set [8]: Chemical stability of the compound assessed as parent compound remaining at 1 mg/ml measured after 14 days at 45 degC by HPLC method (reference value: 100%). It is filed as physicochemical. Conditions: read-out: Stability. The procedure, abridged: as §1
Data set [9] in a line: Chemical stability of the compound assessed as parent compound remaining at 1 mg/ml measured after 28 days at 45 degC by HPLC method (reference value: 100%). The class given is physicochemical. Conditions: read-out: Stability. A digest of the protocol:
as §1

The subject of data set [10] is RAW264.7. Kind of data set: Cytotoxicity against mouse RAW264.7 cells assessed as decrease in cell viability at 100 ug/ml after 24 hrs by WST-1 assay. As to conditions: raw264.7, 24 h. It is filed as cell-based. (In general: Formazan colour is commonly taken as a measure of viable cells.)

Values after ≈ are worked out from the molar mass of the structure shown. Active and inactive are the calls of the source. The calls are words filed in the database; no cut-off is given here.

Consider `N[C@@H](CCC(=O)NNc1ccccc1O)C(=O)O`, for which the remaining at 24 h, 1 mg/ml in data set [1] worked out at 45.7%.

Broadly, the IC50 is the point on the concentration scale where inhibition reaches its midpoint. As to `CS(=O)(=O)c1ccc(NNC(=O)CC[C@H](N)C(=O)O)c(F)c1`, the remaining at 168 h, 1 mg/ml in data set [2] amounted to 95%. The remaining at 24 h, 1 mg/ml in [1] amounted to 99.4%. Besides, the IC50 in data set [3] was 8.72 µg/mL (≈ 26.2 µM). In addition, the Activity entry in the data set listed under Danio rerio [4] and with RAW264.7 [10] was “Non-Toxic” each time. Besides, the inhibition result in the data set on RAW264.7 [5] was “Dose-dependent effect”. Also, the result in the data set on Danio rerio [6] was Active. Also, in data set [7], the remaining at 504 h, 1 mg/ml is 88.8%. The remaining at 336 h, 1 mg/ml in data set [8] amounted to 87%. Besides, in data set [9], the remaining at 672 h, 1 mg/ml is 87.2%.

Consider `N[C@@H](CCC(=O)NNc1ccccc1F)C(=O)O`, for which, in data set [3], the IC50 was determined as 10.86 µg/mL (≈ 42.5 µM).

On to `CCc1ccccc1NNC(=O)CC[C@H](N)C(=O)O`, for which the IC50 in [3] stood at 17.14 µg/mL (≈ 64.6 µM).

For the molecule `O=C(CC[C@H](NC(=O)OCc1ccccc1)C(=O)OCc1ccccc1)NNc1ccccc1OCc1ccccc1`, the IC50 in data set [3] came to 44.98 µg/mL (≈ 79.2 µM).

With `N[C@@H](CCC(=O)Nc1ccccc1O)C(=O)O`, in [3], the IC50 is 162.42 µg/mL (≈ 682 µM).

As for `Cl.NC(CCC(=O)O)C(=O)NNc1ccccc1O` (configuration not stated), the IC50 in data set [3] is 37.19 µg/mL.

`Cc1ccccc1NNC(=O)CC[C@H](N)C(=O)O`: the remaining at 168 h, 1 mg/ml in data set [2] was determined as 73.8%. In addition, in data set [1], the remaining at 24 h, 1 mg/ml was found to be 82.3%. Besides, the IC50 in [3] was found to be 6.24 µg/mL (≈ 24.8 µM). Moreover, the remaining at 336 h, 1 mg/ml in data set [8] is 56.7%. In addition, the Activity result with RAW264.7 [10] is listed as “Non-Toxic”.

In the case of `Cc1ccc(NNC(=O)CC[C@H](N)C(=O)O)cc1`, in data set [2], the remaining at 168 h, 1 mg/ml is 82%. Moreover, the remaining at 24 h, 1 mg/ml in data set [1] amounted to 85.1%. The IC50 in [3] was determined as 9.99 µg/mL (≈ 39.8 µM). The remaining at 504 h, 1 mg/ml in data set [7] amounted to 58.1%. In addition, the remaining at 336 h, 1 mg/ml in data set [8] stood at 72.2%. Further, the remaining at 672 h, 1 mg/ml in data set [9] came out at 50.4%. Further, the Activity result in the data set with RAW264.7 [10] was “Non-Toxic”.

In the case of `N[C@@H](CCC(=O)NNc1cccc(F)c1)C(=O)O`, the half-maximal inhibitory concentration (IC50) in data set [3] was 11.44 µg/mL (≈ 44.8 µM).

`Cc1ccc(NNC(=O)CC[C@H](N)C(=O)O)c(C)c1`: in [3], the IC50 is 15.75 µg/mL (≈ 59.4 µM).

In the case of `N[C@@H](CCC(=O)NNc1ccc(F)cc1)C(=O)O`, the IC50 in [3] is 13.77 µg/mL (≈ 53.9 µM).

For the molecule `N[C@@H](CCC(=O)NNc1cc(O)cc(O)c1)C(=O)O`, the IC50 in data set [3] is 316.86 µg/mL (≈ 1180 µM).

Turning to `N[C@@H](CCC(=O)NNc1cccc(O)c1)C(=O)O`, in data set [3], the IC50 was determined as 10.67 µg/mL (≈ 42.1 µM).

As to `N[C@@H](CCC(=O)NNc1ccc(O)cc1O)C(=O)O`, the IC50 in data set [3] was 28.01 µg/mL (≈ 104 µM).

For `O=C1O[C@H]([C@@H](O)CO)C(O)=C1O` [ASCORBIC ACID], the 50% inhibitory concentration (IC50) in [3] was 17.38 µg/mL (≈ 98.7 µM).

`Cc1cccc(NNC(=O)CC[C@H](N)C(=O)O)c1`: the IC50 in [3] came out at 10.1 µg/mL (≈ 40.2 µM).

With `CS(=O)(=O)c1ccc(NNC(=O)CC[C@H](N)C(=O)O)cc1`, the remaining at 168 h, 1 mg/ml in data set [2] turned out to be 94.6%. For the same molecule, the remaining at 24 h, 1 mg/ml in [1] is 100%. Besides, the IC50 in [3] was determined as 9.57 µg/mL (≈ 30.3 µM). Besides, the remaining at 504 h, 1 mg/ml in data set [7] was determined as 79.2%. Moreover, the remaining at 336 h, 1 mg/ml in data set [8] is 85.5%. In data set [9], the remaining at 672 h, 1 mg/ml was 70.7%.
